According to ChEMBL document CHEMBL1125185, “Nonpeptide angiotensin II receptor antagonists: the discovery of a series of N-(biphenylylmethyl)imidazoles as potent, orally active antihypertensives” (J Med Chem, 1991):
The source made the active and inactive calls. The calls are words filed in the database; no cut-off is given here.

Assays:
[1] = system: Rattus norvegicus; experiment: Blood pressure lowering activity in renal hypertensive rats after peroral administration; type: functional
Summary of the method: (§1)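 Conscious male Sprague-Dawley CD rats, six days after left renal artery ligation and with jugular and carotid cannulae, were dosed by oral gavage at 1-100 mg/kg (4-6 rats/dose). Mean arterial pressure was monitored for 3 h.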

[2] = system: Rattus norvegicus; experiment: Blood pressure lowering activity in renal hypertensive rats after intravenous administration; type: functional
Summary of the method: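 Male Sprague-Dawley CD rats had the left renal artery ligated under hexobarbital (100 mg/kg ip). Six days later the jugular vein and carotid artery were cannulated under hexobarbital (90 mg/kg ip). Compound was given intravenously to the conscious hypertensive rats while mean arterial pressure was recorded.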

[3] = Ionization constant for the compound; type: physicochemical, Rattus norvegicus
[4] = target: T1, Angiotensin II receptor (Rattus norvegicus, UniProt P29089+P25095+P35351); experiment: Inhibition of radioligand [3H]angiotensin II binding to angiotensin II receptor of rat adrenal cortical membrane
T1 sequence (P29089 whole entry): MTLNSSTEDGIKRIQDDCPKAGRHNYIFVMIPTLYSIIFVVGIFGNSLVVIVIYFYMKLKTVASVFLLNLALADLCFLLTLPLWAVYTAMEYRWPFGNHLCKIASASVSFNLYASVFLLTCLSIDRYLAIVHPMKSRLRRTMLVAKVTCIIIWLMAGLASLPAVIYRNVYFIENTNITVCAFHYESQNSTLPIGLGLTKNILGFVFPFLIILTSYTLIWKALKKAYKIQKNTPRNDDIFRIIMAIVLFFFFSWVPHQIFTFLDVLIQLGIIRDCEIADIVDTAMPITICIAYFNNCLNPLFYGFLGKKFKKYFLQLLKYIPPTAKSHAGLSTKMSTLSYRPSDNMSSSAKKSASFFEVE
T1 sequence (P25095 whole entry): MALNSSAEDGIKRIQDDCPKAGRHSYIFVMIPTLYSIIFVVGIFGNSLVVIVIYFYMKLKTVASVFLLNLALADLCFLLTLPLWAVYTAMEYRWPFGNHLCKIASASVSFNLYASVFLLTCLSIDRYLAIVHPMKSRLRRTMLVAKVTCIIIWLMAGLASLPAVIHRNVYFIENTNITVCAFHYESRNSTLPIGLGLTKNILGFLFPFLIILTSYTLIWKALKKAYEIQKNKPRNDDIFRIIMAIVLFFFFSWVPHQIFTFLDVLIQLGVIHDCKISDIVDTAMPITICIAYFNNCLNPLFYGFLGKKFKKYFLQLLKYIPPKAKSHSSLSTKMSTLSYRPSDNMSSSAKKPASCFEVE
T1 sequence (P35351 whole entry): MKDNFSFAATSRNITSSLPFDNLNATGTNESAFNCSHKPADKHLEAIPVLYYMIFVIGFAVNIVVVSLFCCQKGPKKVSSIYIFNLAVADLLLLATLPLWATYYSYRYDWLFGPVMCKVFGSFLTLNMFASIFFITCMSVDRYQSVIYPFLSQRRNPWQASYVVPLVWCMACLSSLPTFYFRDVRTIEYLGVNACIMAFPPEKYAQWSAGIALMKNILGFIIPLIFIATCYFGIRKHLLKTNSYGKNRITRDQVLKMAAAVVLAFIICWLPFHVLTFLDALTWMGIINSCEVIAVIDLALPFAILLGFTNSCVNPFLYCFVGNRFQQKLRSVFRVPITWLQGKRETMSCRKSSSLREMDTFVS
Summary of the method: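 Rat adrenal cortical microsomes came from male Sprague-Dawley CD rats (300-400 g) and were prepared at 4 °C in sucrose/EDTA/Tris pH 7.4. Samples were filtered and counted, in duplicate. Specific binding was defined with 1 µM unlabeled AII. IC50 was taken from the linear portion of the displacement curve.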

[5] = system: Rattus norvegicus; experiment: Blood pressure lowering activity in renal hypertensive rats after peroral administration; Inactive indicates fail to cause significant drop in blood pressure even at 100 mg/kg (in vivo); type: functional, organism-based; set-up: dose 100 mg/kg; summary of the method: as §1

CCCCc1nc(Cl)c(CO)n1Cc1ccc(-c2ccccc2NS(=O)(=O)C(F)(F)F)cc1
Activity [1]: 100 mg/kg | Activity [2]: 10 mg/kg | pKa [3]: 4.5

CCCCc1nc(Cl)c(CNC(=O)OCC)n1Cc1ccc(-c2ccccc2C(=O)O)cc1
Activity [1]: 100 mg/kg | Activity [2]: 10 mg/kg | IC50 [4]: 200 nM

CCCCc1nc(Cl)c(CN)n1Cc1ccc(-c2ccccc2C(=O)O)cc1
IC50 [4]: 3200 nM

CCCCc1nc(C(F)(F)F)c(CO)n1Cc1ccc(-c2ccccc2C(=O)O)cc1
Activity [1]: 30 mg/kg | Activity [2]: 3 mg/kg | IC50 [4]: 62 nM

CCCCc1nc(Cl)c(C(N)=O)n1Cc1ccc(-c2ccccc2C(=O)O)cc1
Activity [1]: 100 mg/kg | Activity [2]: 10 mg/kg | IC50 [4]: 150 nM

CCCCc1nc(Cl)c(CNC(=O)OC)n1Cc1ccc(-c2ccccc2-c2nn[nH]n2)cc1
Activity [1]: >10 mg/kg | Activity [2]: 1 mg/kg | IC50 [4]: 60 nM

CCCCc1nc(Cl)c(CO)n1Cc1ccc(-c2ccccc2-c2n[nH]c(C(F)(F)F)n2)cc1
Activity [1]: 10 mg/kg | Activity [2]: 1 mg/kg | IC50 [4]: 370 nM

CCCCCCc1nc(Cl)c(CO)n1Cc1ccc(-c2ccccc2C(=O)O)cc1
Activity [2]: 10 mg/kg | Activity [5]: inactive

CCCCc1nc(Cl)c(CNC(=O)NC)n1Cc1ccc(-c2ccccc2C(=O)O)cc1
Activity [2]: 10 mg/kg | IC50 [4]: 240 nM | Activity [5]: inactive

CCCCc1nc(Cl)c(COC(C)=O)n1Cc1ccc(-c2ccccc2C(=O)O)cc1
Activity [1]: 100 mg/kg | Activity [2]: 10 mg/kg

CCCCc1nc(Cl)c(COC)n1Cc1ccc(-c2ccccc2NS(=O)(=O)C(F)(F)F)cc1
Activity [1]: 100 mg/kg | Activity [2]: 10 mg/kg | pKa [3]: 4.5

CCCCc1nc(Cl)c(CO)n1Cc1ccc(-c2ccccc2-c2[nH]nnc2C(=O)OC)cc1
Activity [1]: >10 mg/kg | Activity [2]: >1 mg/kg | pKa [3]: 7 | IC50 [4]: 260 nM

CCCCc1nc(Cl)c(COC)n1Cc1ccc(-c2ccccc2-c2nn[nH]n2)cc1
Activity [1]: 3 mg/kg | Activity [2]: 1 mg/kg | pKa [3]: 6

CCCCc1nc(Cl)c(CO)n1Cc1ccc(-c2ccc(C(=O)O)cc2)cc1
Activity [2]: >10 mg/kg | Activity [5]: inactive

CCCCc1nc(Cl)c(CO)n1Cc1ccc(-c2ccccc2NC(=O)C(F)(F)F)cc1
Activity [2]: 10 mg/kg | pKa [3]: 9.5 | Activity [5]: inactive

CCCCc1nc(Cl)c(C(=O)N(C)C)n1Cc1ccc(-c2ccccc2C(=O)O)cc1
Activity [1]: 10 mg/kg | Activity [2]: 10 mg/kg | IC50 [4]: 1300 nM

CCCCc1nc(Cl)c(CO)n1Cc1ccc(-c2ccccc2C(N)=O)cc1
IC50 [4]: 35000 nM

CCCCc1nc(Cl)c(CO)n1Cc1ccc(-c2c(OC)cccc2C(=O)O)cc1
Activity [1]: 100 mg/kg | Activity [2]: 10 mg/kg | IC50 [4]: 3000 nM

CCCCc1nc(Cl)c(COC)n1Cc1ccc(-c2ccccc2C(=O)O)cc1
Activity [1]: 100 mg/kg | Activity [2]: 10 mg/kg | pKa [3]: 5

CCCCc1nc(Cl)c(CNC(=O)NC(C)c2cccc3ccccc23)n1Cc1ccc(-c2ccccc2C(=O)O)cc1 (stereo unspecified)
Activity [2]: >10 mg/kg | IC50 [4]: 700 nM | Activity [5]: inactive

CCCCc1ncc(CO)n1Cc1ccc(-c2ccccc2C(=O)O)cc1
Activity [2]: 10 mg/kg | IC50 [4]: 270 nM | Activity [5]: inactive

CCCCc1nc([N+](=O)[O-])c(CO)n1Cc1ccc(-c2ccccc2C(=O)O)cc1
Activity [2]: 10 mg/kg | IC50 [4]: 260 nM | Activity [5]: inactive

CCCCc1nc(Cl)c(CO)n1Cc1ccc(-c2cccc(C)c2C(=O)O)cc1
Activity [1]: 10 mg/kg | Activity [2]: 3 mg/kg | IC50 [4]: 1900 nM

CCCCc1nc(Cl)c(/C=N/NC2=NCCN2)n1Cc1ccc(-c2ccccc2-c2nn[nH]n2)cc1
Activity [1]: 30 mg/kg | Activity [2]: 3 mg/kg | IC50 [4]: 290 nM

C=CCOC(=O)NCc1c(Cl)nc(CCCC)n1Cc1ccc(-c2ccccc2C(=O)O)cc1
Activity [1]: 100 mg/kg | Activity [2]: 10 mg/kg | IC50 [4]: 390 nM

CCCCc1nc(Cl)c(C=O)n1Cc1ccc(-c2cccc(-c3nn[nH]n3)c2)cc1
Activity [1]: 30 mg/kg | Activity [2]: >10 mg/kg | IC50 [4]: > 1000 nM

CCc1nc(Cl)c(CO)n1Cc1ccc(-c2ccccc2C(=O)O)cc1
Activity [1]: 100 mg/kg | Activity [2]: 10 mg/kg | IC50 [4]: 1700 nM

CCCCc1nc(Cl)c(COC)n1Cc1ccc(-c2ccccc2Cc2nnn[nH]2)cc1
Activity [1]: 100 mg/kg | Activity [2]: 10 mg/kg | IC50 [4]: 300 nM

CCCCc1nc(Cl)c(CO)n1Cc1ccc(-c2cccc(C(=O)O)c2)cc1
Activity [1]: 100 mg/kg | Activity [2]: 45 mg/kg

CCCCc1nc(Cl)c(COC)n1Cc1ccc(-c2ccccc2C(=O)Nc2nn[nH]n2)cc1
Activity [2]: 10 mg/kg

CCCCc1nc(Cl)c(/C=N/NS(=O)(=O)c2ccccc2)n1Cc1ccc(-c2ccccc2-c2nn[nH]n2)cc1
Activity [1]: 30 mg/kg | Activity [2]: 3 mg/kg | IC50 [4]: 660 nM

CCCCc1nc(I)c(CO)n1Cc1ccc(-c2ccccc2C(=O)O)cc1
Activity [1]: 100 mg/kg | Activity [2]: 10 mg/kg | IC50 [4]: 61 nM

CCCCc1nc(Cl)c(CO)n1Cc1ccc(-c2ccccc2-c2[nH]nnc2C#N)cc1
Activity [1]: >10 mg/kg | Activity [2]: >1 mg/kg | IC50 [4]: 280 nM

CCCCc1nc(Cl)c(C=O)n1Cc1ccc(-c2ccccc2-c2nn[nH]n2)cc1
Activity [1]: 3 mg/kg | Activity [2]: 0.3 mg/kg | IC50 [4]: 20 nM

CCCCc1nc(Br)c(CO)n1Cc1ccc(-c2ccccc2C(=O)O)cc1
Activity [1]: 30 mg/kg | Activity [2]: 3 mg/kg | IC50 [4]: 90 nM

CCCCc1nc(Cl)c(C(=O)OC)n1Cc1ccc(-c2ccccc2C(=O)O)cc1
Activity [1]: 100 mg/kg | Activity [2]: 10 mg/kg | IC50 [4]: 340 nM

CCCCCc1nc(Cl)c(CO)n1Cc1ccc(-c2ccccc2C(=O)O)cc1
Activity [1]: 30 mg/kg | Activity [2]: 3 mg/kg | IC50 [4]: 980 nM

CCCCc1nc(Br)c(CO)n1Cc1ccc(-c2ccccc2-c2nn[nH]n2)cc1
Activity [1]: 3 mg/kg | Activity [2]: 0.3 mg/kg

CCCc1nc(Cl)c(CO)n1Cc1ccc(-c2ccccc2C(=O)O)cc1
Activity [1]: 30 mg/kg | Activity [2]: 3 mg/kg | IC50 [4]: 160 nM

O=C(O)c1ccccc1-c1ccc(Cn2c(-c3ccccc3)nc(Cl)c2CO)cc1
Activity [1]: 100 mg/kg | Activity [2]: 10 mg/kg

CCCCc1nc(Cl)c(CNC(=O)OC)n1Cc1ccc(-c2ccccc2C(=O)O)cc1
Activity [1]: 30 mg/kg | Activity [2]: 3 mg/kg | IC50 [4]: 250 nM

CCCCc1nc(Cl)c(CNC(=O)OC23C[C@H]4C[C@@H](C2)C[C@@H](C3)C4)n1Cc1ccc(-c2ccccc2C(=O)O)cc1
Activity [1]: 30 mg/kg | Activity [2]: 3 mg/kg | IC50 [4]: 600 nM

CCCCc1nc(Cl)c(C(O)c2ccccc2)n1Cc1ccc(-c2ccccc2-c2nn[nH]n2)cc1 (stereo unspecified)
Activity [1]: >30 mg/kg | Activity [2]: 3 mg/kg | IC50 [4]: 410 nM

CCCCc1nc(Cl)c(C=O)n1Cc1ccc(-c2ccccc2-c2[nH]nnc2F)cc1
Activity [2]: >10 mg/kg | IC50 [4]: 13000 nM | Activity [5]: inactive

CCCCc1nc(Cl)c(CNC(=O)Nc2cccc3ccccc23)n1Cc1ccc(-c2ccccc2C(=O)O)cc1
Activity [2]: 10 mg/kg | IC50 [4]: 3000 nM | Activity [5]: inactive

CCCCc1nc(I)c(CO)n1Cc1ccc(-c2ccccc2-c2nn[nH]n2)cc1
Activity [1]: 10 mg/kg | Activity [2]: 1 mg/kg
